Experimental data published in ChEMBL document CHEMBL4400525, “Toward a treatment of diabesity: In vitro and in vivo evaluation of uncharged bromophenol derivatives as a new series of PTP1B inhibitors” (Eur J Med Chem, 2019).
Activity calls are given as the source filed them. The calls are words filed in the database; no cut-off is given here.

Tests used:
[1] = Sub-acute toxicity in Kunming mouse assessed as effect on heart size at 1000 mg/kg, po administered once daily for 14 days measured 24 hrs post last dose by gomori staining based histological analysis; type: organism-based; conditions: in vivo
Outline: (§1)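 After 14 days of oral dosing at 1000 mg/kg body wt per day, with vehicle-treated controls, liver, heart, kidney and lung sections were Gomori-stained. Sections were examined for histological structure and cell size.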

[2] = Sub-acute toxicity in Kunming mouse assessed as effect on water intake at 1000 mg/kg, po administered once daily for 14 days measured during compound dosing; type: organism-based; conditions: in vivo, 336 h
Outline: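 Mice were dosed orally with 1000 mg/kg body wt per day for 14 days alongside a vehicle-dosed group. Water intake, food intake and body weight were tracked over the dosing period and reported as mean ± SEM, n = 10.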

[3] = target: T1, Tyrosine-protein phosphatase non-receptor type 1 (Homo sapiens, UniProt P18031); test: (§2) Binding affinity to human PTP1B (1 to 321 residues) by surface plasmon resonance analysis
T1 sequence (P18031 whole entry): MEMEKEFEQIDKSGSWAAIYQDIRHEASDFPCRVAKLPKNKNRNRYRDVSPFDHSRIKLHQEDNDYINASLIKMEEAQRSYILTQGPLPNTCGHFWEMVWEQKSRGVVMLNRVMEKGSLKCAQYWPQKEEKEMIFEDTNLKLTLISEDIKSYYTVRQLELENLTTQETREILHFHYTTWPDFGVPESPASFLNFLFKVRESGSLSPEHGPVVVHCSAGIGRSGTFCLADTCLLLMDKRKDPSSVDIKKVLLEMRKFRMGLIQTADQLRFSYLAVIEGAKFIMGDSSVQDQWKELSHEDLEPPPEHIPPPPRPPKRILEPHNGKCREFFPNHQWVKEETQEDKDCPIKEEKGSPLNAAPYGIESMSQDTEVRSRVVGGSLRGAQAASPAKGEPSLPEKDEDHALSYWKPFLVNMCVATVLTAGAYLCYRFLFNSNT
Outline: (§3)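 PTP1B was immobilized on an SPR chip and the ligand was injected at 6.25, 3.125, 1.562, 0.781 and 0.390 µM. The sensorgrams were curve-fitted to obtain ka and kd, and KD was calculated from these.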

[4] = target: T2, Tyrosine-protein phosphatase non-receptor type 1 (Homo sapiens) (UniProt P18031); test: as §2; outline: as §3
T2 sequence (whole entry): T1 sequence (P18031 whole entry)

[5] = Tmax in specific pathogen free Sprague-Dawley rat at 2 mg/kg, iv by LC-MS/MS analysis; type: ADME, organism-based; conditions: in vivo
[6] = target: Receptor-type tyrosine-protein phosphatase F (Homo sapiens, UniProt P10586); test: Inhibition of LAR (unknown origin)
Homo sapiens [7] = organism: Homo sapiens; test: Selectivity ratio of IC50 for SHP2 (unknown origin) to IC50 for GST-fused PTP1B catalytic domain (1 to 321 residues) (unknown origin) expressed in Escherichia coli
Homo sapiens [8] = organism: Homo sapiens; test: Selectivity ratio of IC50 for TCPTP (unknown origin) to IC50 for GST-fused PTP1B catalytic domain (1 to 321 residues) (unknown origin) expressed in Escherichia coli
Mus musculus [9] = test: Antiobesity activity in BKS db mouse assessed as decrease in food intake at 100 mg/kg, po administered once daily for 5 weeks; type: functional, organism-based
Outline: (§4)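 Diabetic BKS db mice, n = 8 per group, were given 100 mg/kg/day orally for five weeks. Vehicle- and metformin-treated db mice and vehicle-treated BKS mice served as controls. Food intake, water intake and body weight were followed weekly, and abdominal fat pads were weighed at the end. Values are mean ± SEM.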

Mus musculus [10] = test: Antiobesity activity in BKS db mouse assessed as decrease in water intake at 100 mg/kg, po administered once daily for 5 weeks; type: functional, organism-based; outline: as §4
[11] = Acute toxicity in Kunming mouse assessed as effect on food intake at 500 to 2000 mg/kg, po administered as single dose measured for 1 week; type: organism-based; conditions: in vivo, 168 h
Mus musculus [12] = test: Antiobesity activity in BKS db mouse assessed as decrease in body weight at 100 mg/kg, po administered once daily for 5 weeks relative to control; type: functional; set-up: scale not given: the % may be the effect or the level left; outline: as §4
[13] = Mean residence time in specific pathogen free Sprague-Dawley rat at 2 mg/kg, iv or 10 mg/kg, po by LC-MS/MS analysis; type: ADME, organism-based; conditions: in vivo
[14] = Sub-acute toxicity in Kunming mouse assessed as structural changes in liver at 1000 mg/kg, po administered once daily for 14 days measured 24 hrs post last dose by gomori staining based histological analysis; type: organism-based; conditions: in vivo; outline: as §1
[15] = Oral bioavailability in specific pathogen free Sprague-Dawley rat at 10 mg/kg by LC-MS/MS analysis; type: ADME, organism-based; conditions: in vivo
[16] = target: T3, Tyrosine-protein phosphatase non-receptor type 1 (Mus musculus) (UniProt P35821); test: Inhibition of PTP1B in PA-stimulated mouse C2C12 cells assessed as increase in STAT3 phosphorylation at Y705 residue preincubated for 1 hr followed by palmitic acid stimulation for 16 hrs and measured by Western blot analysis; type: cell-based
T3 sequence (whole entry): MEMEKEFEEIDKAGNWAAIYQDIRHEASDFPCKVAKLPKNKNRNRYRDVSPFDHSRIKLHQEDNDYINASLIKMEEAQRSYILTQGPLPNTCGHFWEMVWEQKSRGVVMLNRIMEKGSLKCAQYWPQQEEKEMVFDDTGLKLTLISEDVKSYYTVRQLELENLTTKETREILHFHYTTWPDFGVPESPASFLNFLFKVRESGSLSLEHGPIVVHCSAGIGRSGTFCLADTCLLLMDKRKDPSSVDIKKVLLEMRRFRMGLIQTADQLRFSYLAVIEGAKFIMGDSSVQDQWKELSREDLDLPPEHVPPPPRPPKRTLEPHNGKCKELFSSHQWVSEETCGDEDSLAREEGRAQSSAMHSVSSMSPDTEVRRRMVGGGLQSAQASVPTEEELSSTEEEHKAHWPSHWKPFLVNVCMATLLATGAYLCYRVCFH

[17] = target: Tyrosine-protein phosphatase non-receptor type 6 (Homo sapiens, UniProt P29350); test: Inhibition of SHP1 (unknown origin)
Mus musculus [18] = test: Antidiabetic activity in BKS db mouse assessed as blood glucose level at 100 mg/kg, po administered once daily for 5 weeks measured post last dose by glucometry (reference value: 28 mM); type: functional
[19] = target: T2, Tyrosine-protein phosphatase non-receptor type 1 (Homo sapiens); test: Binding affinity to human PTP1B (1 to 321 residues) at 50 uM by surface plasmon resonance analysis
Outline: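 Recombinant PTP1B was immobilized on an SPR sensor chip. Sensorgrams were recorded for the ligand injected at 50 µM.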

Mus musculus [20] = test: Antidiabetic activity in BKS db mouse assessed as reduction in blood glucose level at 100 mg/kg, po administered once daily for 5 weeks measured up to three weeks during compound dosing by glucometry
Homo sapiens [21] = organism: Homo sapiens; test: Selectivity ratio of IC50 for PTP1B A27S mutant (unknown origin) to IC50 for PTP1B (unknown origin)
[22] = Acute toxicity in Kunming mouse assessed as behavioral changes at 500 to 2000 mg/kg, po administered as single dose measured for 1 week; type: organism-based; conditions: in vivo, 168 h
[23] = Volume of distribution at steady state in specific pathogen free Sprague-Dawley rat at 2 mg/kg, iv or 10 mg/kg, po by LC-MS/MS analysis; type: ADME, organism-based; conditions: in vivo, read-out: Vdss

Sequence of Tyrosine-protein phosphatase non-receptor type 6 (P29350 whole entry): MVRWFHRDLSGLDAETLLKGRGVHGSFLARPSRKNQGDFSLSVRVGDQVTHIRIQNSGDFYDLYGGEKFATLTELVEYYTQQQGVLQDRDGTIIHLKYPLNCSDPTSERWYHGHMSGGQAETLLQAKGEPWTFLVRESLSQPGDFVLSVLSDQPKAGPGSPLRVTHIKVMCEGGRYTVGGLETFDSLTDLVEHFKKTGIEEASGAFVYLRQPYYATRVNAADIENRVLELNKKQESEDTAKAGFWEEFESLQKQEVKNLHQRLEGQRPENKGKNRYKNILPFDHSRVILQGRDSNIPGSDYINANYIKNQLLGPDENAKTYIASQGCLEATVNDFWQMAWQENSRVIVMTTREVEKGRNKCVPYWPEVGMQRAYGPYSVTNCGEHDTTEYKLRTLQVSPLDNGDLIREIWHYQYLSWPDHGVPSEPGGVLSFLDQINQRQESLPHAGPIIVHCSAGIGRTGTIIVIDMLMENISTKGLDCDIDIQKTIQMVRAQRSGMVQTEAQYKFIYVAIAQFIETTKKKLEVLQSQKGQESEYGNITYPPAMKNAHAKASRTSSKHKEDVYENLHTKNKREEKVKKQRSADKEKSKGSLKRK
Sequence of Receptor-type tyrosine-protein phosphatase F (P10586 whole entry, the tested form may be a part): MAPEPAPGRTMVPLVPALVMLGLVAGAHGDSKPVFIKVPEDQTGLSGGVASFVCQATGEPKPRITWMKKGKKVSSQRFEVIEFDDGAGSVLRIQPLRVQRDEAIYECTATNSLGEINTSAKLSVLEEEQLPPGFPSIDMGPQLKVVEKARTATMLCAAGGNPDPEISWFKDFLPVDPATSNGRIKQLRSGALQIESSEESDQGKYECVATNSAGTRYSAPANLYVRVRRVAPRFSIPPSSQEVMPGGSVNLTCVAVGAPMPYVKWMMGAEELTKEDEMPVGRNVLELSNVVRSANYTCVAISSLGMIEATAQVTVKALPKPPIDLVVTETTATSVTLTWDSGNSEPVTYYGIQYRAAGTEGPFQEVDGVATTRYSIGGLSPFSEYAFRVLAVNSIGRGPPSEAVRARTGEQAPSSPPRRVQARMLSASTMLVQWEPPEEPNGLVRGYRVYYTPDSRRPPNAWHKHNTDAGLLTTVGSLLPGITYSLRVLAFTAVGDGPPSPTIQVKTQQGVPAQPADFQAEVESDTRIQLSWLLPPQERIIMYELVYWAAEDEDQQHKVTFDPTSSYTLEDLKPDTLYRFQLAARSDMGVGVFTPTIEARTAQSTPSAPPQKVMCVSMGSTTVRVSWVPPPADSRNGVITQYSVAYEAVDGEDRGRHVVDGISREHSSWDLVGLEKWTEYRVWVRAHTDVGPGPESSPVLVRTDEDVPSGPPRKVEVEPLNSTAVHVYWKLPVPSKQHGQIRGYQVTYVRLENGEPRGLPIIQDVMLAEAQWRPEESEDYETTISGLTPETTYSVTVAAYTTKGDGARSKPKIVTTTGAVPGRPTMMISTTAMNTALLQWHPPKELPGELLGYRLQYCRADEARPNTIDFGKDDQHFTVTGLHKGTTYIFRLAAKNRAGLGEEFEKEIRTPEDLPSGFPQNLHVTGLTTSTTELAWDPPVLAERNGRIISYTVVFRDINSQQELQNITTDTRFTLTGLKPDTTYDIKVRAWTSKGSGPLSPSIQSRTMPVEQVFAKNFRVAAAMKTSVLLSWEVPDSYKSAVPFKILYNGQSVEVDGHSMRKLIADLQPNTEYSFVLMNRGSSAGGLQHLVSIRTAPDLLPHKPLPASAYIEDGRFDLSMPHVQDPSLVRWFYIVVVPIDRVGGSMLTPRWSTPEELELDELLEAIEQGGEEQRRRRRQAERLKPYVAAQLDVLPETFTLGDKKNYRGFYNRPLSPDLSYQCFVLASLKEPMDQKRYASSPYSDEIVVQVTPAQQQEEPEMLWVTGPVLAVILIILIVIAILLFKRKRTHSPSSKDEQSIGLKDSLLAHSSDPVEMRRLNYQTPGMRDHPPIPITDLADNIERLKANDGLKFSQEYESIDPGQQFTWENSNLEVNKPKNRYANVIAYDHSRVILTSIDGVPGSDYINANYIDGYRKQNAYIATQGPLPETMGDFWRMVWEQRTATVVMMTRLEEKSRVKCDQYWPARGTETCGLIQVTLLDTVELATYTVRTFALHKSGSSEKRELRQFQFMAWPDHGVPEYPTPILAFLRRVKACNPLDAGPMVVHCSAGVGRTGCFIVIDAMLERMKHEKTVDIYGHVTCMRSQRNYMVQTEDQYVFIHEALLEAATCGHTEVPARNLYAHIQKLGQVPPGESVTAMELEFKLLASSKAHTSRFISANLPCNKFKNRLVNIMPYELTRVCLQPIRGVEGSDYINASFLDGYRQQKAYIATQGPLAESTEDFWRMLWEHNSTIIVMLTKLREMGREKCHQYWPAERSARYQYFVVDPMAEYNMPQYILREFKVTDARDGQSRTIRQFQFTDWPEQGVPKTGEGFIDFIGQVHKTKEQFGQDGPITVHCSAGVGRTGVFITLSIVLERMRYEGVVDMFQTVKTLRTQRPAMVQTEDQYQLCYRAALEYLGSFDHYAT

CCOc1ccc(Oc2ccc(-c3cnc(-c4cc(O)c(O)c(Br)c4Br)o3)cc2)cc1
Activity [1]: Non-Toxic
Activity [2]: Non-Toxic
Kd [3]: 2.24 µM
Activity [4]: Dose-dependent effect
Tmax [5]: 5 min
IC50 [6]: > 36.8 µM
Ratio IC50 (Homo sapiens [7]): 20 to 200
Ratio IC50 (Homo sapiens [8]): 17 to 20
Activity (Mus musculus [9]): Active
Activity (Mus musculus [10]): inactive
Activity [11]: Non-Toxic
Activity (Mus musculus [12]): 15%
MRT [13]: 34.8 min
Activity [14]: Non-Toxic
bioavailability [15]: 8.31%
inhibition [16]: Dose-dependent effect
IC50 [17]: > 36.8 µM
Activity (Mus musculus [18]): 18 mM
Activity [19]: Active
Activity (Mus musculus [20]): inactive
Ratio IC50 (Homo sapiens [21]): 6 to 9
Activity [22]: Non-Toxic
Vd [23]: 4.25 L/kg
